Experimental data from different studies.
Compare with care: the assays were run in different laboratories.
Action: inhibitor
CDK5: Cyclin-dependent kinase 5 (CDK5, Homo sapiens, UniProt Q00535)
CDK5 with p35: Cyclin-dependent kinase 5, with p35 (CDK5, Homo sapiens, UniProt Q00535)
CDK5 with p25: Cyclin-dependent kinase 5, with p25 (CDK5, Homo sapiens, UniProt Q00535)

`CNc1cc(Oc2cc(C(=O)Nc3cc(N4CCN(C)CC4)cc(C(F)(F)F)c3)ccc2C)ncn1` gave an inhibition of -37.2% (CDK5; target engagement in cells, chemoproteomics; Huh-7; 1 µM).
`COc1cc2ncnc(Nc3ccc(Oc4ccccc4)cc3C)c2cc1OC` has an inhibition of 7% (CDK5 with p35; enzyme activity; 1 µM).
For `CNCc1ccc(-c2cc(-c3nc(-c4ccc(S(=O)(=O)C(C)C)cc4)cnc3N)on2)cc1`, the inhibition was 16% (CDK5 with p35; enzyme activity; 2 µM).
`Cc1ccc(Nc2nccc(N(C)c3ccc4c(C)n(C)nc4c3)n2)cc1S(N)(=O)=O` gave an inhibition of 44% (CDK5 with p25; enzyme activity; 10 µM).
The inhibition of `Cc1ccc(-n2nc(C(C)(C)C)cc2NC(=O)Nc2ccc(OCCN3CCOCC3)c3ccccc23)cc1` is reported as -26% (CDK5 with p35; enzyme activity; 10 µM).
With `COc1cc2ncnc(Nc3ccc(Oc4ccccc4)c(C)c3C)c2cc1OC` the inhibition was 3% (CDK5 with p25; enzyme activity; 1 µM).
With `CCN1CCN(Cc2ccc(NC(=O)c3ccc(C)c(Oc4ccnc5[nH]ccc45)c3)cc2C(F)(F)F)CC1` the inhibition was -88.8% (CDK5; target engagement in cells, chemoproteomics; Huh-7; 1 µM).
`CC[C@H](C)[C@H](NC(=O)[C@H](CCC(N)=O)NC(=O)[C@H](CC(C)C)NC(=O)[C@H](CCSC)NC(=O)[C@H](CCCCN)NC(=O)[C@H](CO)NC(=O)[C@H](CO)NC(=O)[C@H](CCSC)NC(=O)[C@H](CC(C)C)NC(=O)[C@H](CC(N)=O)NC(=O)[C@@H](NC(=O)[C@@H](NC(=O)[C@H](CO)NC(=O)[C@H](CC(C)C)NC(=O)[C@H](CS)NC(=O)[C@H](CCCNC(=N)N)NC(=O)[C@H](CC(=O)O)NC(=O)[C@H](Cc1c[nH]c2ccccc12)NC(=O)[C@H](Cc1ccccc1)NC(=O)[C@H](C)NC(=O)[C@H](CCC(=O)O)NC(=O)[C@@H](N)CCCCN)C(C)C)[C@@H](C)CC)C(=O)N[C@@H](CC(N)=O)C(=O)N[C@@H](C)C(=O)O` gave an inhibition of 59% (CDK5 with p25; enzyme activity, radiometric; 250 µM).
The inhibition of `COc1cc(-c2cc(-c3ccc(N4CCNCC4)cc3)cnc2C)cc(OC)c1OC` is reported as 3% (CDK5 with p25; enzyme activity; 1 µM).
For `CN1CC(Oc2cnc(C#N)cc2-c2ccn3nc(NC(=O)C4CC4)cc3c2)C1`, the inhibition was 4% (CDK5 with p25; enzyme activity; 1 µM).
`Nc1nc(Nc2ccc(S(N)(=O)=O)cc2)sc1C(=O)c1ccccc1[N+](=O)[O-]` has an inhibition of 95 to 96% (CDK5; enzyme activity; 0.1 µM).
The inhibition of `CN(C)C1CCN(CC#Cc2nn(C3CCCC3)c3nc(NCc4ccccc4)ncc23)C1` (stereo not drawn) is reported as 1% (CDK5 with p25; enzyme activity, FRET; 0.1 µM).
